Publication PMC6931074 (Journal of Pharmaceutical Analysis, 2018)
Where two headings read alike, the source gives them in different places.

Columns and labels:
[1] = cited from earlier work
[2] = format: physicochemical
Method in brief: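 Test compound stock (0.75 mg/mL in N,N-dimethylformamide) was diluted to 150 μg/mL in phosphate buffers (pH 1.85–10.97, set at 25 °C). Solutions in glass tubes were held in a thermostat bath at 25, 37, 60, 80 or 100 °C. Aliquots were taken at 0–24 h, ice-quenched, diluted tenfold in methanol, filtered (0.22 µm) and run by C18 RP-HPLC (UV 396 nm). Half-life = ln2/k; activation parameters came from Arrhenius relationship.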

Influence of irradiation = format: physicochemical; conditions: solution under indirect daylight at room temperature, after 15 min
Method in brief: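 A 150 μg/mL test compound solution was exposed to daylight at 25 °C, alongside a light-shielded control. Content was measured by C18 RP-HPLC using acetonitrile–phosphate buffer (35:65, pH 6.5) at 1 mL/min, 30 °C, with UV detection at 396 nm.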

Influence of oxidation = format: physicochemical; conditions: H2O2 3%, 10% and 30%
Method in brief: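 Test compound solutions (150 μg/mL) containing 3%, 10% or 30% H₂O₂ were incubated at 25 °C. Samples taken at 0, 2, 5, 10, 20 and 30 min were ice-quenched, diluted tenfold with methanol, filtered (0.22 µm) and quantified by isocratic C18 RP-HPLC (UV 396 nm). Rate constants were derived from plots of ln(Ct/C0) against time.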

pH of maximum stability ([2]; 25 °C, pH 1.85 to 10.97): ~10.97
half-life at 150 μg/mL ([2]; aqueous phosphate buffer, pH 1.85, half-time (t1/2), pH 1.85, 25 °C): 2600 min
half-life at 150 μg/mL ([2]; aqueous phosphate buffer, pH 1.85, half-time (t1/2), pH 1.85, 37 °C): 2020 min
half-life at 150 μg/mL ([2]; aqueous phosphate buffer, pH 1.85, half-time (t1/2), pH 1.85, 60 °C): 1780 min
half-life at 150 μg/mL ([2]; aqueous phosphate buffer, pH 1.85, half-time (t1/2), pH 1.85, 80 °C): 1470 min
half-life at 150 μg/mL ([2]; aqueous phosphate buffer, pH 1.85, half-time (t1/2), pH 1.85, 100 °C): 635 min
half-life at 150 μg/mL ([2]; aqueous phosphate buffer, pH 3.13, half-time (t1/2), pH 3.13, 25 °C): 2610 min
half-life at 150 μg/mL ([2]; aqueous phosphate buffer, pH 3.13, half-time (t1/2), pH 3.13, 37 °C): 2140 min
half-life at 150 μg/mL ([2]; aqueous phosphate buffer, pH 3.13, half-time (t1/2), pH 3.13, 60 °C): 2020 min
half-life at 150 μg/mL ([2]; aqueous phosphate buffer, pH 3.13, half-time (t1/2), pH 3.13, 80 °C): 1400 min
half-life at 150 μg/mL ([2]; aqueous phosphate buffer, pH 3.13, half-time (t1/2), pH 3.13, 100 °C): 663 min
half-life at 150 μg/mL ([2]; aqueous phosphate buffer, pH 5, half-time (t1/2), pH 5.00, 25 °C): 6930 min
half-life at 150 μg/mL ([2]; aqueous phosphate buffer, pH 5, half-time (t1/2), pH 5.00, 37 °C): 3620 min
half-life at 150 μg/mL ([2]; aqueous phosphate buffer, pH 5, half-time (t1/2), pH 5.00, 60 °C): 2180 min
half-life at 150 μg/mL ([2]; aqueous phosphate buffer, pH 5, half-time (t1/2), pH 5.00, 80 °C): 1380 min
half-life at 150 μg/mL ([2]; aqueous phosphate buffer, pH 5, half-time (t1/2), pH 5.00, 100 °C): 580 min
△H^‡ (enthalpy of activation) ([2]; pH 1.85): 11.74 kJ/mol
△S^‡ (entropy of activation) ([2]; pH 1.85): −647.95 J/K/mol
Rate constant (k) ([2]; pH 1.85, 25 °C): 0.0160 h⁻¹
Rate constant (k) ([2]; pH 1.85, 37 °C): 0.0206 h⁻¹
Rate constant (k) ([2]; pH 1.85, 60 °C): 0.0234 h⁻¹
Rate constant (k) ([2]; pH 1.85, 80 °C): 0.0282 h⁻¹
Rate constant (k) ([2]; pH 1.85, 100 °C): 0.0655 h⁻¹
Ea (activation energy) ([2]; pH 1.85, Arrhenius plot 25–100 °C): 14.51 kJ/mol
△H^‡ (enthalpy of activation) ([2]; pH 3.13): 12.07 kJ/mol
△S^‡ (entropy of activation) ([2]; pH 3.13): −646.94 J/K/mol
Rate constant (k) ([2]; pH 3.13, 25 °C): 0.0159 h⁻¹
Rate constant (k) ([2]; pH 3.13, 37 °C): 0.0194 h⁻¹
Rate constant (k) ([2]; pH 3.13, 60 °C): 0.0206 h⁻¹
Rate constant (k) ([2]; pH 3.13, 80 °C): 0.0297 h⁻¹
Rate constant (k) ([2]; pH 3.13, 100 °C): 0.0627 h⁻¹
Ea (activation energy) ([2]; pH 3.13, Arrhenius plot 25–100 °C): 14.85 kJ/mol
△H^‡ (enthalpy of activation) ([2]; pH 5.00): 25.23 kJ/mol
△S^‡ (entropy of activation) ([2]; pH 5.00): −607.24 J/K/mol
Rate constant (k) ([2]; pH 5.00, 25 °C): 0.0060 h⁻¹
Rate constant (k) ([2]; pH 5.00, 37 °C): 0.0115 h⁻¹
Rate constant (k) ([2]; pH 5.00, 60 °C): 0.0191 h⁻¹
Rate constant (k) ([2]; pH 5.00, 80 °C): 0.0302 h⁻¹
Rate constant (k) ([2]; pH 5.00, 100 °C): 0.0717 h⁻¹
Ea (activation energy) ([2]; pH 5.00, Arrhenius plot 25–100 °C): 28.00 kJ/mol
△H^‡ (enthalpy of activation) ([2]; pH 7.10): 26.01 kJ/mol
△S^‡ (entropy of activation) ([2]; pH 7.10): −604.87 J/K/mol
Rate constant (k) ([2]; pH 7.10, 25 °C): 0.0043 h⁻¹
Rate constant (k) ([2]; pH 7.10, 37 °C): 0.0153 h⁻¹
Rate constant (k) ([2]; pH 7.10, 60 °C): 0.0195 h⁻¹
Rate constant (k) ([2]; pH 7.10, 80 °C): 0.0280 h⁻¹
Rate constant (k) ([2]; pH 7.10, 100 °C): 0.0695 h⁻¹
Ea (activation energy) ([2]; pH 7.10, Arrhenius plot 25–100 °C): 28.78 kJ/mol
△H^‡ (enthalpy of activation) ([2]; pH 9.08): 29.34 kJ/mol
△S^‡ (entropy of activation) ([2]; pH 9.08): −594.83 J/K/mol
Rate constant (k) ([2]; pH 9.08, 25 °C): 0.0033 h⁻¹
Rate constant (k) ([2]; pH 9.08, 37 °C): 0.0122 h⁻¹
Rate constant (k) ([2]; pH 9.08, 60 °C): 0.0194 h⁻¹
Rate constant (k) ([2]; pH 9.08, 80 °C): 0.0264 h⁻¹
Rate constant (k) ([2]; pH 9.08, 100 °C): 0.0690 h⁻¹
Ea (activation energy) ([2]; pH 9.08, Arrhenius plot 25–100 °C): 32.11 kJ/mol
△H^‡ (enthalpy of activation) ([2]; pH 10.97): 43.41 kJ/mol
△S^‡ (entropy of activation) ([2]; pH 10.97): −552.37 J/K/mol
Rate constant (k) ([2]; pH 10.97, 25 °C): 0.0016 h⁻¹
shelf-life (t0.9) ([2]; pH 10.97, 25 °C): 65.88
Rate constant (k) ([2]; pH 10.97, 37 °C): 0.0036 h⁻¹
shelf-life (t0.9) ([2]; pH 10.97, 37 °C): 29.28
Rate constant (k) ([2]; pH 10.97, 60 °C): 0.0140 h⁻¹
shelf-life (t0.9) ([2]; pH 10.97, 60 °C): 7.53
Rate constant (k) ([2]; pH 10.97, 80 °C): 0.0267 h⁻¹
shelf-life (t0.9) ([2]; pH 10.97, 80 °C): 3.95
Rate constant (k) ([2]; pH 10.97, 100 °C): 0.0724 h⁻¹
shelf-life (t0.9) ([2]; pH 10.97, 100 °C): 1.46
Ea (activation energy) ([2]; pH 10.97, Arrhenius plot 25–100 °C): 46.18 kJ/mol
half-life at 150 μg/mL ([2]; phosphate buffer, pH 7.1, half-time (t1/2), pH 7.10, 25 °C): 9670 min
half-life at 150 μg/mL ([2]; phosphate buffer, pH 7.1, half-time (t1/2), pH 7.10, 37 °C): 2720 min
half-life at 150 μg/mL ([2]; phosphate buffer, pH 7.1, half-time (t1/2), pH 7.10, 60 °C): 2130 min
half-life at 150 μg/mL ([2]; phosphate buffer, pH 7.1, half-time (t1/2), pH 7.10, 80 °C): 1480 min
half-life at 150 μg/mL ([2]; phosphate buffer, pH 7.1, half-time (t1/2), pH 7.10, 100 °C): 598 min
half-life at 150 μg/mL ([2]; phosphate buffer, pH 9.08, half-time (t1/2), pH 9.08, 25 °C): 12600 min
half-life at 150 μg/mL ([2]; phosphate buffer, pH 9.08, half-time (t1/2), pH 9.08, 37 °C): 3410 min
half-life at 150 μg/mL ([2]; phosphate buffer, pH 9.08, half-time (t1/2), pH 9.08, 60 °C): 2140 min
half-life at 150 μg/mL ([2]; phosphate buffer, pH 9.08, half-time (t1/2), pH 9.08, 80 °C): 1580 min
half-life at 150 μg/mL ([2]; phosphate buffer, pH 9.08, half-time (t1/2), pH 9.08, 100 °C): 602 min
half-life at 150 μg/mL ([2]; phosphate buffer, pH 10.97, half-time (t1/2), pH 10.97, 25 °C): 26000 min
half-life at 150 μg/mL ([2]; phosphate buffer, pH 10.97, half-time (t1/2), pH 10.97, 37 °C): 11600 min
half-life at 150 μg/mL ([2]; phosphate buffer, pH 10.97, half-time (t1/2), pH 10.97, 60 °C): 2970 min
half-life at 150 μg/mL ([2]; phosphate buffer, pH 10.97, half-time (t1/2), pH 10.97, 80 °C): 1560 min
half-life at 150 μg/mL ([2]; phosphate buffer, pH 10.97, half-time (t1/2), pH 10.97, 100 °C): 574 min
reaction order of degradation ([2]; plot of ln(Ct/C0) against time, all degradation conditions): first-order
content of epalrestat relative to that protected from light (Influence of irradiation): a third
stability under oxidation conditions (Influence of oxidation): extremely unstable
Structure (SMILES): CC(/C=C1\SC(=S)N(CC(=O)O)C1=O)=C\c1ccccc1 [epalrestat, 5-[(1Z,2E)− 2-methyl-3-phenylpropenylidene]-4-oxo-2-thioxo-3-thiazolidie acetic acid]
behaviour of epalrestat powder on exposure to light [1]: gradually fades in color and decomposes on exposure to light
